ChEMBL document CHEMBL1121875, “Retinoic acid analogues with ring modifications. Synthesis and pharmacological activity” (J Med Chem, 1981)

These compounds were tested against T1, Ornithine decarboxylase (Mus musculus) (UniProt P00860) (assay: (§1) Percent inhibition of TPA-induced ornithine decarboxylase activity). Conditions: tested as the 2H-labelled form; concentration not given here.
T1 sequence (whole entry): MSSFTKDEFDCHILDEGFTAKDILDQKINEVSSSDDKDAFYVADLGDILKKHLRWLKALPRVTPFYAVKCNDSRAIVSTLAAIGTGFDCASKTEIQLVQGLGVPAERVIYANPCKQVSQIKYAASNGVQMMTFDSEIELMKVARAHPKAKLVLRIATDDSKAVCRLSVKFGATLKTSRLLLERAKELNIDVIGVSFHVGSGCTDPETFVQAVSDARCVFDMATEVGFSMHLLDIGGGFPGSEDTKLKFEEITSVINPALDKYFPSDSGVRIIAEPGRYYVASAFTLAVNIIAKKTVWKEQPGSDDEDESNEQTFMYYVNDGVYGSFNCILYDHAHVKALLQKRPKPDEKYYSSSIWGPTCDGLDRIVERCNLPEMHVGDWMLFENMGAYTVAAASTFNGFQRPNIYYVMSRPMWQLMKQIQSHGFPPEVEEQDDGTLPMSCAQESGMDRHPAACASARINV
Assay type: functional
Summary of the method: (§2)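 Mouse epidermal ODC was induced by topical TPA on the back skin, with each retinoid applied topically to the back at 1.7 or 17 nmol. Each treatment used 3–6 groups of 3–4 mice. Epidermal ODC activity was measured by a previously described method and reported as % inhibition versus TPA-only controls (mean ± SE).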
Compound `CC1=C(/C=C/C(C)=C/C=C/C(C)=C/C(=O)O)C(C)(C)CCC1` has an inhibition of 90%.

The compounds below were run against T1, Ornithine decarboxylase (Mus musculus) (assay: as §1). Conditions: concentration not given here.
Assay type: functional
Parameters: concentration or dose not given beside the values
Summary of the method: as §2
`CC1=C(/C=C/C(C)=C/C=C/C(C)=C\C(=O)O)C(C)(C)CCC1` showed an inhibition of 96%. `CCOC(=O)/C=C(C)/C=C/C=C(C)/C=C/C1=C(C)C2(CCC1(C)C)CC2` showed an inhibition of 72%. For `CCOC(=O)/C=C(C)/C=C/C=C(C)/C=C/C1=CC2CCC1C2` (stereo not drawn), the inhibition was 54%. `CCOC(=O)c1ccc(/C=C(C)/C=C/C23CC2(C)CCCC3(C)C)cc1` (stereo not drawn) showed an inhibition of 80%. Compound `CCOC(=O)c1ccc(/C=C(C)/C=C/C2=C(C)CCCC2(C)C)cc1` has an inhibition of 80%. Compound `CCOC(=O)c1ccc(/C=C(C)/C=C/C23OC2(C)CCCC3(C)C)cc1` (stereo not drawn) has an inhibition of 80%. `CCOC(=O)\C=C(C)/C=C/C=C(C)/C=C/C1=C(C)C2(CCC1(C)C)CC2` showed an inhibition of 67%. `CCOC(=O)/C=C(C)/C=C/C=C(C)/C=C/C12CC1(C)CCCC2(C)C` (stereo not drawn) was tested, and the inhibition was 70%. `CCOC(=O)\C=C(C)/C=C/C=C(C)/C=C/C12CC1(C)CCCC2(C)C` (stereo not drawn) was tested, and the inhibition was 45%. For `CCOC(=O)/C=C(C)/C=C/C=C(C)/C=C/C1CC2CCC1C2` (stereo not drawn), the inhibition was 64%. `CC1=C(/C=C/C(C)=C/C=C/C(C)=C/C(=O)O)C(C)(C)CCC1` showed an inhibition of 92%.

Same assay, conditions: tested as the 2H-labelled form, concentration not given here
`CC1=C(/C=C/C(C)=C/C=C/C(C)=C/C(=O)O)C(C)(C)CCC1` showed an inhibition of 90%.
